The test system of one assay is Influenza A virus. Put plainly: Antiviral activity against Influenza A virus H1N1 infected in MDCK cells assessed as inhibition of virus-induced cytopathic effect after 3 days by XTT assay. Format: functional, organism-based. The conditions noted are these: 72 h. In short, it runs like this: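 MDCK cells, trypsinized and seeded at 1.0 × 10^5 cells/mL, grown 24 h at 35 °C, 5% CO2 in MEM with 2% FCS plus antibiotics. Virus added for 1 h, then test substances at several concentrations in triplicate. After 3 days at 35 °C, XTT added for 3 h and OD492/OD690 read.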
(In general: Damage to the host cells serves as the signal in cytopathic effect assays.)

Another assay concerns HepG2. The experiment in a line: Cytotoxicity against human HepG2 cells after 3 days by MTT assay. The class given is functional, cell-based. The conditions noted are these: HepG2, 72 h. In short, it runs like this: (§1)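 Freshly trypsinized cells were seeded at 5000-10 000 cells/well, with compounds added from DMSO stock, and cultured 3 days. Attached cells were then incubated with MTT (0.5 mg/mL, 1 h), solubilized in DMSO, and absorbance read at 550 nm.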
For orientation: Tetrazolium dyes change colour on reduction, which living cells bring about.

For the next assay, the system named is Ca9-22. The experiment in a line: Cytotoxicity against human Ca9-22 cells after 3 days by MTT assay. The class given is functional, cell-based. The conditions noted are these: Ca9-22, 72 h. In short, it runs like this:
as §1

The next assay relates to A549. Put plainly: Cytotoxicity against human A549 cells after 3 days by MTT assay. Format: functional, cell-based. The conditions noted are these: A549, 72 h. In short, it runs like this: as §1
Another assay has as its system MDA-MB-231. Put plainly: Cytotoxicity against human MDA-MB-231 cells after 3 days by MTT assay. The class given is functional, cell-based. The conditions noted are these: MDA-MB-231, 72 h. In short, it runs like this:
as §1

In another assay the test system is MCF7. The experiment in a line: Cytotoxicity against human MCF7 cells after 3 days by MTT assay. Format: functional, cell-based. The settings on record: MCF7, 72 h. In short, it runs like this:
as §1

Assay [1] can be described thus: Cytotoxicity against human Hep3B cells after 3 days by MTT assay. The class given is functional, cell-based, Hep 3B2. The settings on record: 72 h. In short, it runs like this:
as §1

For orientation: IC50 means the point on the concentration scale where inhibition reaches its midpoint. In general, IC90 refers to the concentration needed for an effect of 90%.

In brackets after ≈: the same amount, converted by molar mass.

Turning to `CC1=CC(=O)[C@@H]2C(C)(C)C(=O)CC[C@@]2(C)[C@@H]1COc1ccc2ccc(=O)oc2c1`, in the assay on Influenza A virus, the IC50 stood at 0.32 µg/mL (≈ 0.811 µM) and the IC90 is 0.37 µg/mL (≈ 0.938 µM).
Regarding `C/C(=C\COc1ccc2ccc(=O)oc2c1)CC/C=C(\C)CC[C@@H](O)C(C)(C)O`, the half-inhibitory concentration (IC50) in the assay on Influenza A virus is 0.99 µg/mL (≈ 2.47 µM); in the assay with HepG2 it was over 20 µg/mL; in the assay with Ca9-22 it was over 20 µg/mL; in the assay with A549 it was 11 µg/mL (≈ 27.4 µM); with MDA-MB-231, over 20 µg/mL; in the assay with MCF7, 14.3 µg/mL (≈ 35.6 µM). In assay [1], this compound displayed an IC50 of over 20 µg/mL. In the assay with Influenza A virus, the concentration for an effect of 90% (IC90) came out at 2.05 µg/mL (≈ 5.12 µM).
Regarding `CC(C)=CCC/C(C)=C/[C@@H](O)C/C(C)=C/COc1ccc2ccc(=O)oc2c1`, in the assay on Influenza A virus, the IC50 is 0.36 µg/mL (≈ 0.941 µM) and the IC90 was 0.62 µg/mL (≈ 1.62 µM).
Regarding `CC(=O)OC(CC=C(C)C)/C(C)=C/[C@@H](O)C/C(C)=C/COc1ccc2ccc(=O)oc2c1` (stereo partly drawn), the IC50 with Influenza A virus was 0.81 µg/mL (≈ 1.84 µM); in the assay with HepG2, 15.6 µg/mL (≈ 35.4 µM); in the assay with Ca9-22, 14.2 µg/mL (≈ 32.3 µM); in the assay with A549, over 20 µg/mL; with MDA-MB-231, over 20 µg/mL; in the assay on MCF7, over 20 µg/mL. In assay [1], this compound returned an IC50 of 9.82 µg/mL (≈ 22.3 µM). The concentration for an effect of 90% (IC90) in the assay with Influenza A virus came to 1.56 µg/mL (≈ 3.54 µM).
`NC12CC3CC(CC(C3)C1)C2` [AMANTADINE]: the 50% inhibitory concentration (IC50) in the assay with Influenza A virus was found to be 0.92 µg/mL (≈ 6.08 µM).
As for `CC1=CC[C@@H]2C(C)(C)[C@@H](O)CC[C@@]2(C)[C@@H]1COc1ccc2ccc(=O)oc2c1` [CONFEROL], the IC50 was 0.47 µg/mL (≈ 1.23 µM) with Influenza A virus; 0.51 µg/mL (≈ 1.33 µM) in the assay with HepG2; 6.83 µg/mL (≈ 17.9 µM) in the assay on Ca9-22; 9.08 µg/mL (≈ 23.7 µM) in the assay on A549; over 20 µg/mL in the assay with MDA-MB-231; 3.38 µg/mL (≈ 8.84 µM) with MCF7. In assay [1], the IC50 stood at 2.63 µg/mL (≈ 6.88 µM). Further, in the assay with Influenza A virus, the IC90 was 0.83 µg/mL (≈ 2.17 µM).
On to `COc1cccc2c1C(=O)c1c(O)c3c(c(O)c1C2=O)C[C@@](O)(C(=O)CO)C[C@@H]3O[C@H]1C[C@H](N)[C@H](O)[C@H](C)O1` [DOXORUBICIN], for which the IC50 in the assay on HepG2 was determined as 0.16 µg/mL (≈ 0.294 µM); with Ca9-22, 0.14 µg/mL (≈ 0.258 µM); in the assay on A549, 0.35 µg/mL (≈ 0.644 µM); with MCF7 it was 0.43 µg/mL (≈ 0.791 µM); in assay [1] it was 0.41 µg/mL (≈ 0.754 µM).
In the case of `C=C1CC[C@@H]2C(C)(C)[C@H](O)CC[C@@]2(C)[C@H]1COc1ccc2ccc(=O)oc2c1` [FARNESIFEROL A], the IC50 in the assay with Influenza A virus amounted to 0.51 µg/mL (≈ 1.33 µM); in the assay on HepG2 it was 14.9 µg/mL (≈ 38.9 µM); in the assay with Ca9-22, 12.1 µg/mL (≈ 31.6 µM); with A549, 15.8 µg/mL (≈ 41.3 µM); in the assay on MDA-MB-231, 19 µg/mL (≈ 49.7 µM); in the assay with MCF7 it was 15.6 µg/mL (≈ 40.7 µM). Besides, the IC50 in assay [1] came out at 7.66 µg/mL (≈ 20 µM). Besides, the IC90 in the assay with Influenza A virus is 0.64 µg/mL (≈ 1.67 µM).
For `C/C(=C\COc1ccc2ccc(=O)oc2c1)CC[C@@H]1C(C)(C)[C@H]2CC[C@]1(C)O2` [FARNESIFEROL C], in the assay on Influenza A virus, the IC50 was 0.29 µg/mL (≈ 0.758 µM) and the IC90 came to 0.5 µg/mL (≈ 1.31 µM).
For the compound `CCC(C)SSC/C=C/OS(C)=O` (stereo not drawn) [FOETISULFIDE C], the IC50 in the assay with HepG2 is over 20 µg/mL; in the assay on Ca9-22 it was 16.5 µg/mL (≈ 68.5 µM); with A549, 9.14 µg/mL (≈ 38 µM); in the assay on MDA-MB-231 it was over 20 µg/mL; in the assay on MCF7, over 20 µg/mL; in assay [1] it was 19.2 µg/mL (≈ 79.9 µM).
In the case of `CC(C)=C1CC[C@H](C)[C@](C)(COc2ccc3ccc(=O)oc3c2)[C@H]1CCC(=O)O` [GALBANIC ACID], the IC50 with Influenza A virus turned out to be 0.45 µg/mL (≈ 1.13 µM).
In the case of `C[C@@H]1C[C@@H](O)[C@]2(C)[C@@H](C)C(=O)CC[C@H]2[C@]1(C)COc1ccc2ccc(=O)oc2c1` [KAMOLONOL], the IC50 was over 20 µg/mL in the assay on HepG2; over 20 µg/mL in the assay on Ca9-22; over 20 µg/mL in the assay with A549; over 20 µg/mL with MDA-MB-231; over 20 µg/mL in the assay with MCF7; 17.9 µg/mL (≈ 45 µM) in assay [1].
Regarding `CC1=CC(=O)[C@@H]2C(C)(C)[C@H](O)CC[C@@]2(C)[C@@H]1COc1ccc2ccc(=O)oc2c1` [LIGUPERSIN A], in the assay on Influenza A virus, the IC50 was 0.86 µg/mL (≈ 2.17 µM) and the IC90 is 1.75 µg/mL (≈ 4.41 µM).
On to `COC(=O)CC[C@H]1C(=C(C)C)CC[C@H](C)[C@]1(C)COc1ccc2ccc(=O)oc2c1` [METHYL GALBANATE], for which the IC50 was 0.26 µg/mL (≈ 0.63 µM) in the assay with Influenza A virus; 8.42 µg/mL (≈ 20.4 µM) in the assay with HepG2; 19.1 µg/mL (≈ 46.3 µM) in the assay with Ca9-22; over 20 µg/mL with A549; over 20 µg/mL with MDA-MB-231; over 20 µg/mL in the assay on MCF7. Moreover, the 50% inhibitory concentration (IC50) in assay [1] stood at 4.33 µg/mL (≈ 10.5 µM).
Consider `C=C1CC[C@]2(C)C(C)(C)[C@@H](OC(C)=O)CC[C@]2(C)[C@H]1COc1ccc2ccc(=O)oc2c1` [POLYANTHININ], for which the IC50 with HepG2 came to 10.4 µg/mL (≈ 23.8 µM); in the assay on Ca9-22, 12.7 µg/mL (≈ 28.9 µM); in the assay on A549, 12.3 µg/mL (≈ 28 µM); in the assay with MDA-MB-231, 15.7 µg/mL (≈ 35.8 µM); in the assay on MCF7, 9.94 µg/mL (≈ 22.7 µM); in assay [1], 5.9 µg/mL (≈ 13.5 µM).
Consider `COc1cc(C=O)ccc1O` [VANILLIN], for which the IC50 is over 20 µg/mL in the assay on HepG2; over 20 µg/mL in the assay on Ca9-22; 16.4 µg/mL (≈ 108 µM) with A549; over 20 µg/mL in the assay on MDA-MB-231; 15.7 µg/mL (≈ 103 µM) with MCF7; over 20 µg/mL in assay [1].

The record behind these values is ChEMBL document CHEMBL1154237, “Influenza A (H(1)N(1)) Antiviral and Cytotoxic Agents from Ferula assa-foetida” (J Nat Prod, 2009).
